NPY-Y1 PAM-ag = human NPY-Y1 potentiation or agonism, primary screen. NPY-Y1 expressing cells, potentiator/agonist activation. activation, % at 3.6 µM. actives 0.37% (n = 220,000). AID 1304; in the data active = activation above about 33%, passing the limit was not always enough;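 note: cells stimulated with NPY at EC10 then isoproterenol at EC100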
Target sequence (P25929 whole entry, looked up): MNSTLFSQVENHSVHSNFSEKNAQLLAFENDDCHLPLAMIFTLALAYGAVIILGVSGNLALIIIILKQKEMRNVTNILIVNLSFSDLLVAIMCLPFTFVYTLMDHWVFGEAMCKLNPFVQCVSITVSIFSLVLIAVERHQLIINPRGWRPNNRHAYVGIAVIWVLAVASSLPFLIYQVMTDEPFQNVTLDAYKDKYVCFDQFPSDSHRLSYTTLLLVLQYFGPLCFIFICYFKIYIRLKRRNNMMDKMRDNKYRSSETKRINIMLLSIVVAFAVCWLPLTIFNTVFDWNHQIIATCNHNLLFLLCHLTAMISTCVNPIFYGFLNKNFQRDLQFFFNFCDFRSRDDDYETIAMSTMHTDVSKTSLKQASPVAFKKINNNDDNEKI
NPY-Y1 antag = blocks the human neuropeptide Y Y1 receptor; HEK293-CNG Y1 cells, membrane potential fluorescence; NPY at EC95, then isoproterenol; inhibition, % at 3.6 µM; AID 1040; P25929; actives 1% (n = 200,000);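 active = inhibition above the campaign mean inhibition of all tested compounds plus 3 SD, cut at about 20% in these data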
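Benchmarks – high control isoproterenol alone, low control NPY with isoproterenol · Material – HEK293 Y1/CNG channel cell line · Times – dye 3 h, compound 60 min room temperature, stimulation 45 min · Probe or stimulus – NPY (25 nM), isoproterenol (1 µM), Ro 20-1724 (25 µM) · Evaluation – % inhibition of NPY effect · Signal – fluorescence, membrane potential probe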
NPY-Y2 antag = NPY-Y2 (human) receptor antagonism | inhibition, % at 2.7 µM | actives 0.99% (n = 140,000) | P49146 | NPY-Y2 expressing cells, antagonist mode; in the data active = inhibition above about 17%
Target sequence (P49146 whole entry, looked up): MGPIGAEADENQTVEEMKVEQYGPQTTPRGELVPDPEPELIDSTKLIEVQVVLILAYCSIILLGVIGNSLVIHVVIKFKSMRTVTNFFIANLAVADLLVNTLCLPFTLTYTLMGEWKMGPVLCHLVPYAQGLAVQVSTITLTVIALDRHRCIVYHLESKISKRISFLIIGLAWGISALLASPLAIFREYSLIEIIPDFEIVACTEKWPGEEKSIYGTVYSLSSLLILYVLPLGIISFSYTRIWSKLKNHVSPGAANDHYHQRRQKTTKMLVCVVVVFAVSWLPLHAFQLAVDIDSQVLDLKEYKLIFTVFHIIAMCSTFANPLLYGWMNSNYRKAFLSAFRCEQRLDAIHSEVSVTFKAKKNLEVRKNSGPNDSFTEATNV
NPY2 pot ag = potentiates or activates human NPY-Y2 receptor. P49146. cells expressing NPY-Y2, potentiator/agonist read-out. activation, % at 3.6 µM. actives 0.45% (n = 220,000). AID 1359; in the data active = activation above about 27%;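 note: cells stimulated with NPY near EC25 plus isoproterenol at EC100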
NPY-Y2 pot conf = confirmation of human NPY-Y2 receptor potentiators or agonists. activation, % at 3.6 µM. actives 20% (n = 450). shares compounds with NPY2 pot ag. AID 1539. cell-based NPY-Y2 potentiator/agonist assay; in the data active = activation above about 33%
NPY-Y1 potentiator = potentiates or activates NPY-Y1, counter-screen for NPY-Y2 hits | shares compounds with NPY2 pot ag | Y1 HEK293-CNG cells, membrane potential fluorescence | activation, % at 3.6 µM | actives 20% (n = 450); in the data active = activation above about 45%;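 note: cells stimulated with submaximal NPY then isoproterenol with phosphodiesterase inhibitor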
NPY-Y1 ag 2 = counter-screen for NPY-Y2 potentiators: agonists of human NPY-Y1; shares compounds with NPY2 pot ag; HEK293 Y1-CNGC, membrane potential fluorescence, agonism; activation, % at 3.6 µM; actives 37% (n = 450);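 active = activation above the mean of DMSO-only control wells plus 3 SD, cut at about 18% in these data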;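 note: cells stimulated with 1 µM isoproterenol plus the PDE inhibitor Ro 20-1724; Y1 agonists lower the membrane potential dye signal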
CNGC inh = counter-screen for NPY-Y2 potentiators: inhibitors of CNG channel activity | shares compounds with NPY2 pot ag | HEK293-CNG parental, isoproterenol cAMP, membrane potential fluorescence | inhibition, % at 3.6 µM | actives 32% (n = 450);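 active = inhibition above the control-well mean plus 3 SD of those wells, cut at about 22% in these data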
Y2 agonist ctr = counter-screen for NPY-Y2 potentiators: agonists of human NPY-Y2. shares compounds with NPY2 pot ag. HEK293 Y2/CNGC cells, membrane potential fluorescence, agonist mode. activation, % at 3.6 µM. actives 56% (n = 450). AID 1710;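 active = activation above the mean of solvent-only control wells plus 3 SD, cut at about 10% in these data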;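 note: cells stimulated by isoproterenol with no NPY added so direct agonism is tested; agonism lowers probe fluorescence through less cAMP and CNG channel opening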
Of the large screens only hits and unclear results are named; the others gave an inactive call (follow-up assays come after a bar, where shown). Hits are enriched below; roughly 1.8% of the tested compounds scored in any of these assays.

COc1ccc(S(=O)(=O)N2CCCC(C(F)(F)F)C2)cc1 (stereo not given)	none (no result: NPY-Y2 antag)
CC(=O)n1cc([C@H]2C=C(C(=O)N3CCN(Cc4ccc5c(c4)OCO5)CC3)O[C@@H](OCCCCO)C2)c2ccccc21	none (no result: NPY-Y2 antag)
COc1ccccc1OCC(=O)NNC(=O)C(=O)N1CCCC1	none
CC1CCN(S(=O)(=O)c2cccc(C(=O)NNC(=O)c3ccco3)c2)CC1	none (no result: NPY-Y1 antag, NPY-Y2 antag)
Cn1c(N)c(C(=O)N/N=C/c2ccccc2)sc1=S	NPY2 pot ag 40 (no result: NPY-Y1 antag, NPY-Y2 antag) | NPY-Y2 pot conf inactive | NPY-Y1 potentiator inactive | NPY-Y1 ag 2 23 | CNGC inh 33 | Y2 agonist ctr 17
COC(=O)CNC(=O)CN1C(=O)N(c2ccccc2)C(N(O)C(=O)Nc2ccccc2)C1(C)C (stereo not given)	none
O=C(NCCCn1ccnc1)Nc1ccc(Cl)cc1	NPY2 pot ag 103 | NPY-Y2 pot conf inactive | NPY-Y1 potentiator inactive | NPY-Y1 ag 2 inactive | CNGC inh inactive | Y2 agonist ctr 11
CC(C)C(c1nnnn1C1CCCCC1)N1CCc2ccccc21 (stereo not given)	NPY2 pot ag 59 | NPY-Y2 pot conf inactive | NPY-Y1 potentiator inactive | NPY-Y1 ag 2 inactive | CNGC inh inactive | Y2 agonist ctr inactive
O=C(CSc1nnc(-c2cccs2)n1CC1CCCO1)N1CCCC1 (stereo not given)	none (no result: NPY-Y2 antag)
COc1ccc(/C=C/C(=O)c2c(O)ccc3c(C)cc(=O)oc23)cc1	NPY2 pot ag 64 | NPY-Y2 pot conf inactive | NPY-Y1 potentiator inactive | NPY-Y1 ag 2 inactive | CNGC inh inactive | Y2 agonist ctr inactive
Cc1nc(-c2cn[nH]c2)c2cc(C)oc2n1	NPY2 pot ag 107 | NPY-Y2 pot conf inactive | NPY-Y1 potentiator inactive | NPY-Y1 ag 2 inactive | CNGC inh inactive | Y2 agonist ctr inactive
[O-]/[N+](=C\c1ccncc1)c1ccc(Br)cc1	NPY2 pot ag 57 | NPY-Y2 pot conf inactive | NPY-Y1 potentiator inactive | NPY-Y1 ag 2 20 | CNGC inh inactive | Y2 agonist ctr inactive
N#Cc1c(N)nc2c3c(sc(=N)c2c1N)NC(=O)CC3c1c(F)cccc1Cl (stereo not given)	none
Cc1cccc(C(=O)Nc2ccc(N3CCN(S(C)(=O)=O)CC3)cc2)c1	none (no result: NPY-Y2 antag)
O=C1/C(=C\c2ccc(O)c(O)c2)C(c2ccccc2)=NN1c1ccccc1	NPY2 pot ag 26 (no result: NPY-Y2 antag) | NPY-Y2 pot conf inactive | NPY-Y1 potentiator inactive | NPY-Y1 ag 2 inactive | CNGC inh inactive | Y2 agonist ctr inactive
O=c1[nH][nH]c2ccccc2c1=O	NPY2 pot ag 87 (no result: NPY-Y1 antag, NPY-Y2 antag) | NPY-Y2 pot conf inactive | NPY-Y1 potentiator inactive | NPY-Y1 ag 2 inactive | CNGC inh inactive | Y2 agonist ctr inactive
COC(=O)c1[nH]c2ccc(Br)cc2c1NC(=O)CN1CCN(C2CCCCC2)CC1	NPY2 pot ag 33 | NPY-Y2 pot conf 43 | NPY-Y1 potentiator 57 | NPY-Y1 ag 2 28 | CNGC inh 49 | Y2 agonist ctr 33
COc1cc(OC)c(NC(=O)CCNS(=O)(=O)c2cc(Br)cnc2N)cc1Cl	NPY2 pot ag 48 | NPY-Y2 pot conf inactive | NPY-Y1 potentiator inactive | NPY-Y1 ag 2 inactive | CNGC inh inactive | Y2 agonist ctr inactive
CC1CCCc2sc3ncn(N)c(=N)c3c21 (stereo not given)	none (no result: NPY-Y2 antag)
COc1ccc(Cl)cc1NS(=O)(=O)c1cc(Cl)ccc1OC	NPY2 pot ag 33 | NPY-Y2 pot conf inactive | NPY-Y1 potentiator inactive | NPY-Y1 ag 2 29 | CNGC inh 26 | Y2 agonist ctr 32
O=C1C(Cl)=C(Nc2ccc(O)cc2)C(=O)c2ccccc21	NPY2 pot ag 36 (no result: NPY-Y1 antag, NPY-Y2 antag) | NPY-Y2 pot conf inactive | NPY-Y1 potentiator inactive | NPY-Y1 ag 2 inactive | CNGC inh 29 | Y2 agonist ctr 33
COC(=O)c1ccc(N2CCN(S(=O)(=O)c3ccc4ccccc4c3)CC2)c([N+](=O)[O-])c1	none
COc1ccccc1NS(=O)(=O)c1cc(NC(=S)Nc2cc(C)cc(C)c2)ccc1Cl	none
Nc1sc(-c2ccccc2)cc1-c1n[nH]c(=S)n1C1CCCCC1	NPY2 pot ag 102 (no result: NPY-Y1 antag, NPY-Y2 antag) | NPY-Y2 pot conf inactive | NPY-Y1 potentiator inactive | NPY-Y1 ag 2 inactive | CNGC inh inactive | Y2 agonist ctr 25
O=C(O)c1ccccc1C(=O)Nc1ccc(-n2ccc(C(F)(F)F)n2)cc1	none (no result: NPY-Y1 antag, NPY-Y2 antag)
CCOC1(c2ccccc2)OC(=O)c2ccccc21 (stereo not given)	none
COc1ccc(NC(=O)C(=S)NC2CCCCC2)cc1	NPY2 pot ag 31 (no result: NPY-Y2 antag) | NPY-Y2 pot conf inactive | NPY-Y1 potentiator inactive | NPY-Y1 ag 2 inactive | CNGC inh inactive | Y2 agonist ctr inactive
NS(=O)(=O)c1cccc(NC(=O)CSc2nc3ccccc3c(=O)n2CCCN2CCOCC2)c1	none
CN1CCC(Oc2ccc(Sc3ccccc3)cc2)CC1	none
O=[N+]([O-])c1ccc(/C=N/NC(=S)Nc2ccccc2C(F)(F)F)o1	none
Cc1ccccc1Cn1cnc2c(NS(C)(=O)=O)c(C)c(C)cc21	none
O=C(Nc1ccccc1)OC1CCC2CC1CCC2OC(=O)Nc1ccccc1 (stereo not given)	NPY2 pot ag 31 | NPY-Y2 pot conf 51 | NPY-Y1 potentiator 72 | NPY-Y1 ag 2 55 | CNGC inh 38 | Y2 agonist ctr 67
CCOc1nc(-c2ccccc2O)nc2ccccc12	none
Cc1nc(NCCc2ccc(F)cc2)c(C#N)c(C)c1[N+](=O)[O-]	none
CCCn1ncc(CN2CCC(CO)(CC3CCCCO3)CC2)c1C (stereo not given)	none (no result: NPY-Y2 antag)
COc1ccc(-n2nc([N+](=O)[O-])c(=NCCC3=CCCCC3)n2O)cc1	none (no result: NPY-Y2 antag)
O=C(c1ccc(F)cc1F)C1CCN(c2ccc([N+](=O)[O-])cn2)CC1	NPY2 pot ag 46 (no result: NPY-Y1 antag, NPY-Y2 antag) | NPY-Y2 pot conf inactive | NPY-Y1 potentiator inactive | NPY-Y1 ag 2 inactive | CNGC inh inactive | Y2 agonist ctr 12
C/C(N)=C(/C#N)C(=O)CSc1nn(-c2ccc(Cl)cc2)c(=S)s1	NPY2 pot ag 35 (no result: NPY-Y2 antag) | NPY-Y2 pot conf inactive | NPY-Y1 potentiator inactive | NPY-Y1 ag 2 inactive | CNGC inh inactive | Y2 agonist ctr 10.0
NC(=O)C1CCN(CC(=O)Nc2cccc(C(=O)Nc3cccc(C(F)(F)F)c3)c2)CC1	NPY2 pot ag 41 | NPY-Y2 pot conf inactive | NPY-Y1 potentiator inactive | NPY-Y1 ag 2 inactive | CNGC inh inactive | Y2 agonist ctr inactive
Cc1cc(C(=O)NNC(=O)Nc2ccc(Cl)cc2)no1	NPY2 pot ag 97 (no result: NPY-Y1 antag, NPY-Y2 antag) | NPY-Y2 pot conf inactive | NPY-Y1 potentiator inactive | NPY-Y1 ag 2 inactive | CNGC inh inactive | Y2 agonist ctr inactive
COc1ccc(N=C2C(=O)N3c4c(cccc42)C(C)=CC3(C)C)cc1	none

Bioassay records deposited in PubChem BioAssay by The Scripps Research Institute Molecular Screening Center.
